Screening data (PubChem BioAssay)
Insulin prom act: TRM-6 insulin promoter activation; TRM-6 cells (human fetal islet line), insulin promoter eGFP reporter, imaging; plate-scaled: unstimulated 0, stimulated control 100; activation, % at 2 µM; AID 1296; 0.81% of 130,000 active;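 active means activation at 2 µM above a set limit, confirmed on inspection of the cell images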;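 further: share of cells whose green reporter signal exceeds an intensity cutoff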
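test system = TRM-6 insulin promoter–eGFP reporter cells | benchmarks = stimulated versus unstimulated wells as plate controls | read-out basis = percent cells above green-intensity threshold, converted to percent activation versus plate controls | detection = fixed-cell fluorescence microscopy, eGFP plus Hoechst | incubation = tamoxifen pre-incubation 15 h overnight, then compound exposure 48 h at 37 °C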
An asterisk follows results filed as active. The full list was thinned out, with hits kept by preference.

SMILES | Insulin prom act
CC1CCCN(C(=O)c2ccc(N3CC4CC(C3)c3cccc(=O)n3C4)c([N+](=O)[O-])c2)C1 (stereo not given) | -9
CC(=O)OC1N=C(c2ccccc2)c2ccccc2NC1=O (stereo not given) | -7
CSc1ccc(C(=O)C(C)(C)N2CCOCC2)cc1 | 257
CC(C)(C)c1ccc(S(=O)(=O)N2CC3CC(C2)c2cccc(=O)n2C3)cc1 (stereo not given) | -6
COc1ccc(C(=O)C(Cc2ccccc2)N(C)C)cc1 (stereo not given) | 4
COc1cc(/C=N/NC(=O)Cn2c([N+](=O)[O-])cnc2C)ccc1OC(=O)N(C)C | -3
Cn1c(O)c(N=Nc2cccc(S(=O)(=O)N3CCOCC3)c2)c(=O)n(C)c1=O | 6
COc1ccc(/C=C2/C(=O)NC(=O)N(c3ccc(C)c(C)c3)C2=O)cc1CN1C(=O)c2ccccc2C1=O | 2
CCOc1ccc(-n2c(-c3ccoc3)nc3ccccc3c2=O)cc1 | 4
CSc1ncc(/C=C2/C(=O)NC(=O)N(c3ccc(Cl)cc3)C2=O)cn1 | 260*
O=C1NC(=O)C(CCc2ccncc2)(Cc2ccc3c(c2)OCO3)C(=O)N1CCc1ccccc1 (stereo not given) | 3
O=c1c2ccccc2nc(/C=C/c2ccc([N+](=O)[O-])o2)n1-c1ccc(O)cc1 | 525*
CSCCC(N=Cc1c(O)n(-c2ccc(Br)cc2)c(=O)[nH]c1=O)C(=O)OC(C)(C)C (stereo not given) | 3
Cc1ccc(-c2ccc(=O)n(CCC(=O)N3CCC4(CC3)OCCO4)n2)cc1 | 0
COc1ccccc1CN1CCN(Cc2ccc(Cl)cc2)CC1 | -8
CCCCn1c(O)c(C(CC)=NCc2ccc(F)cc2)c(=O)[nH]c1=O | -83
Cc1c2ccncc2c(C)c2c1[nH]c1ccccc12 | 354*
O=C(c1ccc2c(c1)ncn2-c1ccc(F)cc1F)N1CCC2(CC1)OCCO2 | 486*
CCN1CCN(C(=O)Cc2c(C)n(C(=O)c3ccc(Cl)cc3)c3ccc(OC)cc23)CC1 | 127
COc1ccc(O)c(C(C)(C)C)c1 | -7
Cc1ccc2c(c1)C1CN(C)CCC1N2C(=O)/C(C#N)=C/c1ccc2c(c1)OCO2 (stereo not given) | 0
O=C1NC(=O)N(c2ccc(Br)cc2)C(=O)/C1=C/c1ccsc1 | 0
Cc1cc(C(=O)N2CCC3(CC2)OCCO3)cs1 | -4
COc1ccc(C(=O)C(C)(C)NO)cc1 | 469*
Cc1c(C=O)c2ccccc2n1Cc1cccc(F)c1 | -8
SMILES | Insulin prom act
CC(C)CCNC(=O)c1cc(C(=O)c2cc(Br)ccc2O)cn(CCC(C)C)c1=O | -8
C(#CCN1CCOCC1)COCC#Cc1ccccc1 | 79*
Cc1ccc2c(c1)CC1(CN2C)C(=O)NC(=O)N(c2ccc(C)c(C)c2)C1=O (stereo not given) | 3
CC1CCCN(C(=O)CCl)C1 (stereo not given) | 3
O=C(CNC1CCCCC1)N1CCC2(CC1)OCCO2 | 658*
CCCCn1c(O)c(C(CC)=NCCN2CCCCC2)c(=O)[nH]c1=O | 7
CC1(C)C2([N+](=O)[O-])CNCC1([N+](=O)[O-])CNC2 | 171
Cc1noc(C)c1C(=O)N1CCC2(CC1)OCCO2 | -8
Clc1cccc(C2NCCc3[nH]cnc32)c1 (stereo not given) | -5
Cn1c(O)c(C=NCCCNC2CCCCC2)c(=O)n(C)c1=O | -3
CC1NCCC2(O)CCCCC12 (stereo not given) | 187
O=c1cc(C(F)(F)F)c2cc3c4c(c2o1)CCCN4CCC3 | 164*
CCOC(=O)CCN=Cc1c(O)n(-c2ccc(Br)cc2)c(=O)[nH]c1=O | 9
C=CCn1c(O)c(C(CC)=NCCc2ccccc2)c(=O)[nH]c1=O | 550*
CC(C)CCCn1c(O)c(/C=C2/C=CC=N2)c(=O)[nH]c1=O | 128
COc1cc(OC)c2c(c1)OCC1CON(C)C21 (stereo not given) | -8
C=CCn1c(O)c(C(C)=NCCc2ccccc2)c(=O)[nH]c1=O | 0
CCc1c(C(=O)NN2C(=O)C3C4CCC(O4)C3C2=O)csc1C (stereo not given) | 8
c1ccc(C2OCCN3CCCCC23)cc1 (stereo not given) | 214
O=C(CCCOc1ccc(Cl)cc1Cl)N1CCC2(CC1)OCCO2 | 171
